Results on six compounds are retold here after ChEMBL document CHEMBL1126048, “Synthesis and pharmacological investigation of the enantiomers of muscarone and allomuscarone” (J Med Chem, 1992).

Data set [1] concerns the target T1, Muscarinic acetylcholine receptor M1 (Rattus norvegicus) (UniProt P08482).
T1 sequence (whole entry): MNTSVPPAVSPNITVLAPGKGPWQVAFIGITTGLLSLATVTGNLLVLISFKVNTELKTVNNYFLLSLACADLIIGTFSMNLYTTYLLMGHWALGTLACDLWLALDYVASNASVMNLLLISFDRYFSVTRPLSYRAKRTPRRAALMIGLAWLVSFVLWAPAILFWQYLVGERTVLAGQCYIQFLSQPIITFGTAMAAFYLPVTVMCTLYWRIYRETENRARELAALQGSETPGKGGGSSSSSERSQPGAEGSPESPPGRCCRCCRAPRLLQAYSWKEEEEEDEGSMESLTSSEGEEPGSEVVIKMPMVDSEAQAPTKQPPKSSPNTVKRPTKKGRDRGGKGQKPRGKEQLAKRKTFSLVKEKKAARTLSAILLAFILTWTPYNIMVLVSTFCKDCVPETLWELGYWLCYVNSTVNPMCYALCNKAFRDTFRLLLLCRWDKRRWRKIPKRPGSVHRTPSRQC
Conditions: Cerebral cortex.

For data set [2], the species on record is Cavia porcellus. Put plainly: In vitro potency against muscarinic preparation from guinea pig atria. In kind it is functional. The method in brief:
(§1)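 Isolated tissues: guinea pig atria, ileum and trachea, and rat jejunum and bladder. Agonist concentration–response curves were run, with potency expressed as −log EC50. Values are means ± SEM of six to nine experiments.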

The species named for data set [3] is Cavia porcellus. Briefly: In vitro potency against muscarinic preparation from guinea pig ileum. Format: functional. The method in brief: as §1
In data set [4] the target is T1, Muscarinic acetylcholine receptor M1 (Rattus norvegicus). Conditions: Cerebral cortex. The source holds these as a separate data set.
The species entered for data set [5] is Rattus norvegicus. Briefly: In vitro potency against muscarinic preparation from rat jejunum. Format: functional. The method in brief: as §1
The species entered for data set [6] is Rattus norvegicus. Briefly: Hill coefficient for affinity to M3 muscarinic receptor of rat cerebral cortex.
The species entered for data set [7] is Rattus norvegicus. Briefly: In vitro potency against muscarinic preparation from rat bladder. Format: functional. The method in brief:
as §1

For data set [8], the species on record is Rattus norvegicus. Put plainly: Hill coefficient for affinity to M1 muscarinic receptor of rat cerebral cortex.
Data set [9] is filed under the species Rattus norvegicus. Put plainly: Hill coefficient for affinity to M2 muscarinic receptor of rat cerebral cortex.
For data set [10], the species on record is Cavia porcellus. Put plainly: In vitro potency against muscarinic preparation from guinea pig atria. In kind it is functional. The method in brief: as §1
For data set [11], the species on record is Cavia porcellus. Briefly: In vitro potency against muscarinic preparation from guinea pig trachea. In kind it is functional. The method in brief:
as §1

The species named for data set [12] is Rattus norvegicus. Put plainly: In vitro potency against muscarinic preparation from rat jejunum. In kind it is functional. The method in brief: as §1
The species entered for data set [13] is Cavia porcellus. Put plainly: In vitro potency against muscarinic preparation from guinea pig ileum. Format: functional. The method in brief: as §1
The species entered for data set [14] is Cavia porcellus. Put plainly: In vitro potency against muscarinic preparation from guinea pig trachea. In kind it is functional. Put shortly: as §1

The EC50 is the concentration that produces a half-maximal response. In [1], `C[C@@H]1O[C@H](C[N+](C)(C)C)C[C@H]1O` showed a nH of 1. The EC50 is 0.0204 µM in the data set filed under Cavia porcellus [2] and 0.00741 µM in the data set listed under Cavia porcellus [3].

Compound `C[C@H]1O[C@@H](C[N+](C)(C)C)C[C@@H]1O` displayed a nH in data set [4] of 0.76. Moreover, the concentration for a half-maximal effect (EC50) is 6.76 µM in the data set listed under Cavia porcellus [2] and 2.4 µM in the data set filed under Cavia porcellus [3].

On to `C[C@@H]1O[C@@H](C[N+](C)(C)C)CC1=O.[I-]`, for which the EC50 in the data set filed under Rattus norvegicus [5] is 0.0204 µM; in the data set listed under Rattus norvegicus [7] it was 0.105 µM; in the data set listed under Cavia porcellus [2] it was 0.00513 µM; in the data set listed under Cavia porcellus [3], 0.00347 µM. The nH in the data set filed under Rattus norvegicus [6] is recorded as 0.92; in the data set listed under Rattus norvegicus [8], 0.74; in the data set listed under Rattus norvegicus [9] it was 0.58.

Turning to `C[C@H]1O[C@H](C[N+](C)(C)C)CC1=O.[I-]`, the EC50 was 0.661 µM in the data set listed under Rattus norvegicus [5], 2 µM in the data set filed under Rattus norvegicus [7], 0.229 µM in the data set listed under Cavia porcellus [2] and 0.148 µM in the data set filed under Cavia porcellus [3]. The nH in the data set filed under Rattus norvegicus [6] was 0.9; in the data set listed under Rattus norvegicus [8], 0.89; in the data set filed under Rattus norvegicus [9] it was 0.63.

Regarding `C[C@@H]1O[C@H](C[N+](C)(C)C)CC1=O.[I-]`, the EC50 in the data set filed under Cavia porcellus [10] is 0.0012 µM; in the data set filed under Cavia porcellus [11], 0.00112 µM; in the data set listed under Rattus norvegicus [12], 0.00741 µM; in the data set filed under Cavia porcellus [13] it was 0.000794 µM. Moreover, the nH was determined as 0.78 in the data set listed under Rattus norvegicus [6], 0.79 in the data set filed under Rattus norvegicus [8] and 0.58 in the data set filed under Rattus norvegicus [9].

Turning to `C[C@H]1O[C@@H](C[N+](C)(C)C)CC1=O.[I-]`, the nH in the data set filed under Rattus norvegicus [6] is 1; in the data set filed under Rattus norvegicus [8], 1; in the data set listed under Rattus norvegicus [9], 0.6. Besides, the EC50 was 3.55 µM in the data set listed under Rattus norvegicus [7], 0.49 µM in the data set filed under Cavia porcellus [14], 0.501 µM in the data set listed under Cavia porcellus [2] and 0.302 µM in the data set listed under Cavia porcellus [3].
